Data as given in ChEMBL document CHEMBL1126697, “Bis(heteroaryl)piperazine (BHAP) reverse transcriptase inhibitors: structure-activity relationships of novel substituted indole analogues and the identification of 1-[(5-methanesulfonamido-1H-indol-2-yl)-carbonyl]-4-[3- [(1-methylethyl)amino]-pyridinyl]piperazine monomethanesulfonate (U-90152S), a …” (J Med Chem, 1993).
Structures can show the parent of a compound that is named as a salt.

Assays:
[1] = molecular target: Human immunodeficiency virus type 1 reverse transcriptase (Human immunodeficiency virus 1, UniProt Q72547); experiment: In vitro inhibition of HIV-1 reverse transcriptase
[2] = Cytotoxic concentration against PBMC cells; type: functional; settings: Homo sapiens
Procedure, shortened: (§1)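 PBMC (1×10^6 cells) infected with inoculum containing 1 ng p24 of HIV-1 D34 isolate. Supernatant p24 measured 4 days after infection. Four drug concentrations, 10-fold dilution series. ED50 given as a range when it fell between dilutions. Viability by mitogen-stimulated cell proliferation. Mesylate salts used in this assay.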

[3] = molecular target: Human immunodeficiency virus type 1 reverse transcriptase (Human immunodeficiency virus 1) (UniProt Q72547); experiment: In vitro inhibition of HIV-1 reverse transcriptase at 100 uM
MT2 = experiment: Cytotoxic concentration against MT-2 cells; type: functional; settings: Homo sapiens
Procedure, shortened: (§2)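 HIV-1 IIIb infected MT-2 cells at multiplicity of infection 0.001. Syncytium formation scored 4 days post-infection, at peak viral cytopathic effect. Three drug concentrations, 10-fold dilution series. ED50 given as a range when it fell between dilutions. Viability by trypan blue exclusion.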

[4] = tested on: Human immunodeficiency virus 1; experiment: Inhibition of HIV-1 D34 replication in human peripheral blood mononuclear cells.; type: functional; settings: read-out: ED50 (the source's name); procedure, shortened: as §1
[5] = tested on: Human immunodeficiency virus 1; experiment: Inhibition of HIV-1 IIIB replication in MT2 (human lymphocyte) cells.; type: functional; settings: Human immunodeficiency virus 1, MT2; read-out: ED50 (the source's name); procedure, shortened: as §2
[6] = tested on: Human immunodeficiency virus 1; experiment: Inhibition of HIV-1 replication in human lymphocytes [peripheral blood mononuclear cells (PBMC)/D34 was determined as effective dose; type: functional; settings: read-out: ED50 (the source's name); procedure, shortened: as §1

SMILES	IC50 [1]	CC50 [2]	inhibition [3]	CC50 (MT2)	EC50 [4]	EC50 [5]	EC50 [6]
CC(C)Nc1cccnc1N1CCN(C(=O)c2cc3cc(OS(C)(=O)=O)ccc3[nH]2)CC1	5500 nM	> 10 µM	97%	> 10 µM			
CC(C)Nc1cccnc1N1CCN(C(=O)c2cc3cc(N(C)S(C)(=O)=O)ccc3[nH]2)CC1	5600 nM	> 10 µM	95%	> 10 µM	1 nM		
CC(C)Nc1cccnc1N1CCN(C(=O)c2cc3cc(N)ccc3[nH]2)CC1	1000 nM	> 10 µM	94%	> 10 µM	10 nM		
CC(C)Nc1cccnc1N1CCN(C(=O)c2cc3ccccc3[nH]2)CC1	1200 nM	> 10 µM	96%	> 10 µM	1 nM	300 nM	
CCNc1cccnc1N1CCN(C(=O)c2cc3cc(O)ccc3[nH]2)CC1	2000 nM	> 10 µM	89%	> 10 µM		270 nM	10 nM
CC(=O)Nc1ccc2[nH]c(C(=O)N3CCN(c4ncccc4NC(C)C)CC3)cc2c1	1800 nM	> 10 µM	94%	> 10 µM	10 nM	> 10000 nM	
Cc1ccc2[nH]c(C(=O)N3CCN(c4ncccc4NC(C)C)CC3)cc2c1	34000 nM	> 10 µM	68%	> 10 µM	10 nM	260 nM	
CC(C)Nc1cccnc1N1CCN(C(=O)c2cc3cc(OCc4ccccc4)ccc3[nH]2)CC1	4300 nM	> 10 µM	74%	> 10 µM	10 nM	< 210 nM	
Cc1cn([C@H]2C[C@H](N=[N+]=[N-])[C@@H](CO)O2)c(=O)[nH]c1=O [ZIDOVUDINE]		> 10 µM		> 10 µM	1 nM	70 nM	
CC(C)Nc1cccnc1N1CCN(C(=O)c2cc3ccc(OCc4ccccc4)cc3[nH]2)CC1	37000 nM	> 10 µM	65%	> 10 µM	100 nM		
CC(C)Nc1cccnc1N1CCN(C(=O)c2cc3ccc(C#N)cc3[nH]2)CC1	3900 nM	> 10 µM	74%	> 10 µM			
CCNc1cccnc1N1CCN(C(=O)c2cc3cc(OC)ccc3[nH]2)CC1 [ATEVIRDINE MESYLATE]		> 10 µM	92%	> 10 µM	1 nM	< 200 nM	
CCNc1cccnc1N1CCN(C(=O)c2cc3ccccc3[nH]2)CC1	4000 nM	> 10 µM	96%	> 10 µM	10 nM	300 nM	
CC(C)Nc1cccnc1N1CCN(C(=O)c2cc3ccc(C=O)cc3[nH]2)CC1	1400 nM	> 10 µM	94%	> 10 µM	0.1 nM	< 260 nM	
CC(C)Nc1cccnc1N1CCN(C(=O)c2cc3cc(NC(=O)C(F)(F)F)ccc3[nH]2)CC1	27000 nM	> 10 µM	85%	> 10 µM	1 nM	210 nM	
CCc1cc(NCc2nc3c(Cl)ccc(Cl)c3o2)c(O)nc1C [L-697661]	2700 nM	> 10 µM	98%	> 10 µM	< 0.1 nM	< 300 nM	
COC(=O)Nc1ccc2[nH]c(C(=O)N3CCN(c4ncccc4NC(C)C)CC3)cc2c1	2500 nM	> 10 µM	96%	> 10 µM	0.1 nM		
CC(C)Nc1cccnc1N1CCN(C(=O)c2cc3ccc(O)cc3[nH]2)CC1	1200 nM	> 10 µM	97%	> 10 µM			
CC(C)Nc1cccnc1N1CCN(C(=O)c2cc3cc(O)ccc3[nH]2)CC1	1300 nM	> 10 µM	98%	> 10 µM	1 nM	< 260 nM	
CC(C)Nc1cccnc1N1CCN(C(=O)c2cc3ccc(NS(C)(=O)=O)cc3[nH]2)CC1	500 nM	> 10 µM	98%	> 10 µM	0.1 nM	< 20 nM	
CC(C)Nc1cccnc1N1CCN(C(=O)c2cc3ccc(OS(C)(=O)=O)cc3[nH]2)CC1	2200 nM	> 10 µM	97%	> 10 µM			
COc1ccc2cc(C(=O)N3CCN(c4ncccc4NC(C)C)CC3)[nH]c2c1	1300 nM	> 10 µM	97%	> 10 µM	10 nM	< 250 nM	
CC(C)Nc1cccnc1N1CCN(C(=O)c2cc3cc(NS(=O)(=O)C(F)(F)F)ccc3[nH]2)CC1	8300 nM	> 10 µM	94%	> 10 µM	100 nM	200 nM	
CC(C)Nc1cccnc1N1CCN(C(=O)c2cc3ccc(CO)cc3[nH]2)CC1	760 nM	> 10 µM	98%	> 10 µM	1 nM	< 250 nM	
CC(C)Nc1cccnc1N1CCN(C(=O)c2cc3ccc(F)cc3[nH]2)CC1	4400 nM	> 10 µM	96%	> 10 µM	1 nM	260 nM	
Cc1ccnc2c1NC(=O)c1cccnc1N2C1CC1 [NEVIRAPINE]		> 10 µM	93%	> 10 µM	10 nM		
CC(C)Nc1cccnc1N1CCN(C(=O)c2cc3cc(NS(C)(=O)=O)ccc3[nH]2)CC1 [DELAVIRDINE]		> 10 µM		> 30 µM	0.1 nM	10 nM	
